As usually defined, the inhibition is the relative decrease from the control value, in per cent. Broadly, the IC50 is the concentration needed to halve the response being measured. A high value points to weaker potency in that assay.

Each structure is given as a SMILES string. Activity calls are given as the source filed them. The rule behind the calls is not given here.

The target of test [1] is Tyrosine-protein kinase receptor UFO (Homo sapiens) (UniProt P30530). Put plainly: Inhibition of AXL (unknown origin) at 1000 nM relative to control.
Test [2] addresses Vascular endothelial growth factor receptor 2 (Homo sapiens) (UniProt P35968). Put plainly: Inhibition of VEGFR2 (unknown origin) at 100 nM relative to control. In outline:
(§1)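 ELISA with purified recombinant kinase on plates precoated with poly(Glu,Tyr) 4:1 at 20 µg/mL. ATP 10 µM in HEPES pH 7.4 buffer with MgCl2, MnCl2, Na3VO4 and DTT. Run 60 min at 37 °C. Detected with anti-phosphotyrosine PY99, HRP secondary antibody and o-phenylenediamine, read at 490 nm. Inhibition % = [1 − A490/A490 control]×100. 1% DMSO as negative control.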

Test [3] concerns the target Mitogen-activated protein kinase 1 (Homo sapiens) (UniProt P28482). Put plainly: Inhibition of ERK2 (unknown origin) at 1000 nM relative to control.
Another test concerns NCI-H2286. Put plainly: Antitumor activity against human NCI-H2286 cells xenografted in SCID mouse assessed as tumor growth inhibition at 10 mg/kg, po qd for 10 consecutive days relative to control. The test is classed as functional. The conditions noted are these: read-out: TGI. Summed up: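 NCI-H2286 xenograft established by s.c. fragment implantation. At 100-150 mm³ mice were randomized (vehicle n=10, treated n=5) and given compound orally once daily for 10 days. Tumour volume = length×width²/2, measured twice weekly. TGI taken on the final day from change in volume relative to vehicle, with Student's t-test.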

In test [4] the target is Mitogen-activated protein kinase 3 (Homo sapiens) (UniProt P27361). Kind of test: Inhibition of ERK1 (unknown origin) at 1000 nM relative to control.
Sequence of Mitogen-activated protein kinase 3 (Homo sapiens) (P27361 whole entry): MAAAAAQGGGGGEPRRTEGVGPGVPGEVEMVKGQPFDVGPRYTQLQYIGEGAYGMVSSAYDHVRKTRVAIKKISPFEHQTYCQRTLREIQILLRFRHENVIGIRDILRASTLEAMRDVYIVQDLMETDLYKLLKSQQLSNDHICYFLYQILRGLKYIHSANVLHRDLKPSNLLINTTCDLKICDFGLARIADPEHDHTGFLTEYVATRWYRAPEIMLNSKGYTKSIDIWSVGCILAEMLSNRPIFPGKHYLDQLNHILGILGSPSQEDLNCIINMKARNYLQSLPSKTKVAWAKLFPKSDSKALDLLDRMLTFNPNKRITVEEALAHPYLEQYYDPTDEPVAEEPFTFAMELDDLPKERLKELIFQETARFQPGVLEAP
Test [5] concerns the target Cyclin-dependent kinase 6 (Homo sapiens) (UniProt Q00534). Kind of test: Inhibition of CDK6 (unknown origin) at 1000 nM relative to control.
In test [6] the target is Ephrin type-A receptor 2 (Homo sapiens) (UniProt P29317). Kind of test: Inhibition of EPH-A2 (unknown origin) at 1000 nM relative to control. Summed up:
(§2)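 Purified recombinant kinase domains run in ELISA on precoated poly(Glu,Tyr) 4:1 (20 µg/mL) with 10 µM ATP in 50 mM HEPES pH 7.4, 50 mM MgCl2, 0.5 mM MnCl2, 0.2 mM Na3VO4, 1 mM DTT; 1% DMSO control; 60 min at 37 °C. Phosphotyrosine read by PY99 antibody, HRP anti-mouse IgG, OPD/H2O2 at 490 nm; inhibition = [1−A490/A490control]×100%; two separate experiments.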

Test [7] concerns the target Fibroblast growth factor receptor 2 (Homo sapiens) (UniProt P21802). Kind of test: Inhibition of FGFR2 (unknown origin) at 1000 nM relative to control. Summed up: as §2
The target is the same in test [8]. Put plainly: Inhibition of FGFR2 (unknown origin) at 10 nM relative to control. Summed up:
as §2

For test [9], the target named is Fibroblast growth factor receptor 1 (Homo sapiens, UniProt P11362). Put plainly: Inhibition of FGFR1 (unknown origin) after 60 mins by ELISA.
Sequence of Fibroblast growth factor receptor 1 (P11362 whole entry): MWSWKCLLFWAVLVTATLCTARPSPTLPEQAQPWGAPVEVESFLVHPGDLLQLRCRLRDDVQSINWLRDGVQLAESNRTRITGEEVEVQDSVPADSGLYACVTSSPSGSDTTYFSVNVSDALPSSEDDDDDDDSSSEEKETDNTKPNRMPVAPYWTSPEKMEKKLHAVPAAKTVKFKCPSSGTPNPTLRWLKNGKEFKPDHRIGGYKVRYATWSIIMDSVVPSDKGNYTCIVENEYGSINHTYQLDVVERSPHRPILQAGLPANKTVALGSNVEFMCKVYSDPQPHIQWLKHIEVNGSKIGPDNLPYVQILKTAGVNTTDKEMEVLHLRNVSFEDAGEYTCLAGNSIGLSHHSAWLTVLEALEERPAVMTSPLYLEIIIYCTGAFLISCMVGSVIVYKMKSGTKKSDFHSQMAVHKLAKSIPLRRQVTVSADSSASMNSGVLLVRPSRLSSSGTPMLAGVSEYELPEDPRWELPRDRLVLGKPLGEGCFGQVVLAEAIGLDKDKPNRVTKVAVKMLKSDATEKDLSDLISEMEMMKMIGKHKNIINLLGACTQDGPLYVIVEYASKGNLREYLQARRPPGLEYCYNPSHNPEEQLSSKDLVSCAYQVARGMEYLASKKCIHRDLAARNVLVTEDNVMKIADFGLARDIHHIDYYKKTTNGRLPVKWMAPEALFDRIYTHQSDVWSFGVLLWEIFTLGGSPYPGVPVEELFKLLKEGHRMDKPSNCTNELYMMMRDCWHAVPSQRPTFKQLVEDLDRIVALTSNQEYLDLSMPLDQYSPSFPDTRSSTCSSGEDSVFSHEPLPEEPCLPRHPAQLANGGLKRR
Test [10] concerns the target Proto-oncogene tyrosine-protein kinase Src (Homo sapiens) (UniProt P12931). Put plainly: Inhibition of c-Src (unknown origin) at 1000 nM relative to control. In outline: as §1
The target of test [11] is Cyclin-dependent kinase 1 (Homo sapiens) (UniProt P06493). Kind of test: Inhibition of CDK1 (unknown origin) at 100 nM relative to control.
Test [12] addresses Insulin-like growth factor 1 receptor (Homo sapiens) (UniProt P08069). Kind of test: Inhibition of IGF1R (unknown origin) at 10 nM relative to control. Summed up:
as §2

Test [13] concerns the target Mitogen-activated protein kinase 3 (Homo sapiens) (UniProt P27361). Put plainly: Inhibition of ERK1 (unknown origin) at 10 nM relative to control.
Test [14] addresses Tyrosine-protein kinase JAK1 (Homo sapiens) (UniProt P23458). Kind of test: Inhibition of JAK1 (unknown origin) at 100 nM relative to control. Summed up:
as §2

Test [15] has as its system T1, Discoidin domain-containing receptor 2 (Homo sapiens), Q16832 [I638F].
T1 sequence (whole entry): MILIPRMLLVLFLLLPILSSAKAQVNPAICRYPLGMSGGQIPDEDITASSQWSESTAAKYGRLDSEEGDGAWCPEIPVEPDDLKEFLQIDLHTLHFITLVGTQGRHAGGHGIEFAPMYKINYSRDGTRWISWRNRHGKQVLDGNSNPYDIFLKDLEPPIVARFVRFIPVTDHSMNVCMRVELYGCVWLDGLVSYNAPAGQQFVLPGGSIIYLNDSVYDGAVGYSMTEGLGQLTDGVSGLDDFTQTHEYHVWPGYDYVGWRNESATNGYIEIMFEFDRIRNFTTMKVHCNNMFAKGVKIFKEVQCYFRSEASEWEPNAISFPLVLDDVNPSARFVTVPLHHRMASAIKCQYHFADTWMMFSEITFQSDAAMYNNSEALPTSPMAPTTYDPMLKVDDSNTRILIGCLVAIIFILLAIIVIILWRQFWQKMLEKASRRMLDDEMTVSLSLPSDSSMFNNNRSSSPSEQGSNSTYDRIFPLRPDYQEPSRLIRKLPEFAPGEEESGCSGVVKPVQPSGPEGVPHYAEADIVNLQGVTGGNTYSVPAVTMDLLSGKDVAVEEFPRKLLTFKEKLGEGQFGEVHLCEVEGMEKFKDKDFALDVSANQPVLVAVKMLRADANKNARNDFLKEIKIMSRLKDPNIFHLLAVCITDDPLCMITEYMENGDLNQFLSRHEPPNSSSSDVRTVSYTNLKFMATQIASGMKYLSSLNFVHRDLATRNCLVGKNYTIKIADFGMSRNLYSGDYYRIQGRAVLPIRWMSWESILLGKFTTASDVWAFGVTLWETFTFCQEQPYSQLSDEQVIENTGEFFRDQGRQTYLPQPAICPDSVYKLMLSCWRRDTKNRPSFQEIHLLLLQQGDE
Kind of test: Inhibition of DDR2 I638F mutant in human NCI-H2286 cells assessed as decrease in ERK phosphorylation at […] after 2 hrs by Western blot analysis. The test is classed as cell-based. In outline: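 NCI-H2286 cells exposed to compound for 2 h at 37 °C and lysed in SDS sample buffer. Lysates run on 10% SDS-PAGE and blotted to nitrocellulose. Membranes probed for phospho- and total DDR2, ERK and Akt, with GAPDH as loading control, and detected by HRP secondary antibody and enhanced chemiluminescence.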

The target of test [16] is Receptor-type tyrosine-protein kinase FLT3 (Homo sapiens) (UniProt P36888). Kind of test: Inhibition of FLT-3 (unknown origin) at 100 nM relative to control. Summed up: as §2
Test [17] concerns the target Angiopoietin-1 receptor (Homo sapiens) (UniProt Q02763). Kind of test: Inhibition of Tie-2 (unknown origin) at 10 nM relative to control. In outline: as §1
For test [18], the target named is Platelet-derived growth factor receptor alpha (Homo sapiens) (UniProt P16234). Kind of test: Inhibition of PDGFR-alpha (unknown origin) at 10 nM relative to control. Summed up:
as §2

The target of test [19] is Fibroblast growth factor receptor 4 (Homo sapiens) (UniProt P22455). Kind of test: Inhibition of FGFR4 (unknown origin) at 10 nM relative to control. In outline: as §2
Sequence of Fibroblast growth factor receptor 4 (Homo sapiens) (P22455 22-802 limits assumed): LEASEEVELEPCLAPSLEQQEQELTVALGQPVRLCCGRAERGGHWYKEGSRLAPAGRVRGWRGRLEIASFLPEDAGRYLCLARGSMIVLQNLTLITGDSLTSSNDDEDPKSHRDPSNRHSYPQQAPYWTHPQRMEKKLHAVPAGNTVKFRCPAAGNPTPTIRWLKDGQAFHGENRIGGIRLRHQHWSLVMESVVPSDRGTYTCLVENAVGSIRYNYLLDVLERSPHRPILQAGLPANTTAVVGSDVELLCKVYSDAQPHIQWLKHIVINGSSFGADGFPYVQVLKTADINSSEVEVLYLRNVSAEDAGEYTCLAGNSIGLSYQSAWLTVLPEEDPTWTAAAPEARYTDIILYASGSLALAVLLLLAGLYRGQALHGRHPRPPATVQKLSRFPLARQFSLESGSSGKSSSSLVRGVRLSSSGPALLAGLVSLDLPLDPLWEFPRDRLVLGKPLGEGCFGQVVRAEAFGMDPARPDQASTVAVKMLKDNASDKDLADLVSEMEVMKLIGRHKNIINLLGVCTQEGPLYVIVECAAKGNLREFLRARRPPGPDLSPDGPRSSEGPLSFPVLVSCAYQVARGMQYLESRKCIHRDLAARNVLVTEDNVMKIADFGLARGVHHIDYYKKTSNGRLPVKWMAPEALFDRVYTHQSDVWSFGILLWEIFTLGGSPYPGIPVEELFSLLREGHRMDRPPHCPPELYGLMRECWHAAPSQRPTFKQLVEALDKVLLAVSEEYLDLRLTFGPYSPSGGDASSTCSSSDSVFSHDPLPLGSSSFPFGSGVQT
For test [20], the target named is Receptor tyrosine-protein kinase erbB-4 (Homo sapiens) (UniProt Q15303). Kind of test: Inhibition of ErbB4 (unknown origin) at 10 nM relative to control. In outline:
as §2

Sequence of Fibroblast growth factor receptor 2 (Homo sapiens) (P21802 22-821 limits assumed): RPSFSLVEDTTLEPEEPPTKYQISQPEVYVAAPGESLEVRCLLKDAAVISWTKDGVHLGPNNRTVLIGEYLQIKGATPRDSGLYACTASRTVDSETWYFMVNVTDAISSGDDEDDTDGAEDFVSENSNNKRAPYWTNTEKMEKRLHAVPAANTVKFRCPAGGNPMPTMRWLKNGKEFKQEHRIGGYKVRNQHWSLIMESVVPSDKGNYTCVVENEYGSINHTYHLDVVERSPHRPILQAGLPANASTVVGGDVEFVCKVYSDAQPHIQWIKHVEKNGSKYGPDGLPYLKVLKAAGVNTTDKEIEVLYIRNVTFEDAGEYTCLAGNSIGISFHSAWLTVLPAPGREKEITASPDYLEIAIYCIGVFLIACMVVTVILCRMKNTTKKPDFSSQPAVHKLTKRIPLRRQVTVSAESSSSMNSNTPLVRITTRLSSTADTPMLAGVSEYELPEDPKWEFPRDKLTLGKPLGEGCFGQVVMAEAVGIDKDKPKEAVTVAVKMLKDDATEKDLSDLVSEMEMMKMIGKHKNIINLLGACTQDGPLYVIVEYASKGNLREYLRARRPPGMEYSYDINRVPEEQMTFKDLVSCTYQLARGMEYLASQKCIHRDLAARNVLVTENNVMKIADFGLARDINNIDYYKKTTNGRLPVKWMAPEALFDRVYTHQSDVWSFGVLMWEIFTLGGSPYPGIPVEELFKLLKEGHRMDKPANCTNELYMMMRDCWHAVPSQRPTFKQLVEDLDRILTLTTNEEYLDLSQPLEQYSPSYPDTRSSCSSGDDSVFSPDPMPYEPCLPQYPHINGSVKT
Sequence of Angiopoietin-1 receptor (Homo sapiens) (Q02763 whole entry): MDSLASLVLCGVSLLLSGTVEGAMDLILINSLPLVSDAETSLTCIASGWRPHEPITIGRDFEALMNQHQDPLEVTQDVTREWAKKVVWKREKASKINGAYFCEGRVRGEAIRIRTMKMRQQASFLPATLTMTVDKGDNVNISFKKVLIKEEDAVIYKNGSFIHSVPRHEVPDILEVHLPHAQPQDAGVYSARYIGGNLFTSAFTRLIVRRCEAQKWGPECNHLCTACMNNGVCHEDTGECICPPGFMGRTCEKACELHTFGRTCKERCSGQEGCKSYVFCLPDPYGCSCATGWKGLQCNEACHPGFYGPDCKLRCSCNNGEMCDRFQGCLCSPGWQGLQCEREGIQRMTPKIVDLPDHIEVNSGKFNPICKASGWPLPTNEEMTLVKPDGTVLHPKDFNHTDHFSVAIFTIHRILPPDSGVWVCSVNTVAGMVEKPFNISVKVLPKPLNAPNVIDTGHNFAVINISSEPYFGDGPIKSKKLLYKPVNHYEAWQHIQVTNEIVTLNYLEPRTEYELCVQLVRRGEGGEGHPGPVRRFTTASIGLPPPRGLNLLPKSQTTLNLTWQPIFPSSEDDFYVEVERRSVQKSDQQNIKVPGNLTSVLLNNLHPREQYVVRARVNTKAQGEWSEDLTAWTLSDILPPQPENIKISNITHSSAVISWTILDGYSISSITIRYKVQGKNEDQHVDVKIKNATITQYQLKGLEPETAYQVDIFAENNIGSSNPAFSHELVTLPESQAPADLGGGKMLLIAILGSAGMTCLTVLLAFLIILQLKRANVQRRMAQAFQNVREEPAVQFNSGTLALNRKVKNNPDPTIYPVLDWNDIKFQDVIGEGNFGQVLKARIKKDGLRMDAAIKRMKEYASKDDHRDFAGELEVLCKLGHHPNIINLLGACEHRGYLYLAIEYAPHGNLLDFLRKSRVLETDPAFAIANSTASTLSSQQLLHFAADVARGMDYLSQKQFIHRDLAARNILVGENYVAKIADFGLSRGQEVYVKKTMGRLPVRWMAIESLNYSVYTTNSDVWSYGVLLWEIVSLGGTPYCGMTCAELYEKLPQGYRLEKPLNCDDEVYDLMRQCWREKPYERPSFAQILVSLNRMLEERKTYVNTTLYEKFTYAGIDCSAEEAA
Sequence of Tyrosine-protein kinase JAK1 (Homo sapiens) (P23458 whole entry): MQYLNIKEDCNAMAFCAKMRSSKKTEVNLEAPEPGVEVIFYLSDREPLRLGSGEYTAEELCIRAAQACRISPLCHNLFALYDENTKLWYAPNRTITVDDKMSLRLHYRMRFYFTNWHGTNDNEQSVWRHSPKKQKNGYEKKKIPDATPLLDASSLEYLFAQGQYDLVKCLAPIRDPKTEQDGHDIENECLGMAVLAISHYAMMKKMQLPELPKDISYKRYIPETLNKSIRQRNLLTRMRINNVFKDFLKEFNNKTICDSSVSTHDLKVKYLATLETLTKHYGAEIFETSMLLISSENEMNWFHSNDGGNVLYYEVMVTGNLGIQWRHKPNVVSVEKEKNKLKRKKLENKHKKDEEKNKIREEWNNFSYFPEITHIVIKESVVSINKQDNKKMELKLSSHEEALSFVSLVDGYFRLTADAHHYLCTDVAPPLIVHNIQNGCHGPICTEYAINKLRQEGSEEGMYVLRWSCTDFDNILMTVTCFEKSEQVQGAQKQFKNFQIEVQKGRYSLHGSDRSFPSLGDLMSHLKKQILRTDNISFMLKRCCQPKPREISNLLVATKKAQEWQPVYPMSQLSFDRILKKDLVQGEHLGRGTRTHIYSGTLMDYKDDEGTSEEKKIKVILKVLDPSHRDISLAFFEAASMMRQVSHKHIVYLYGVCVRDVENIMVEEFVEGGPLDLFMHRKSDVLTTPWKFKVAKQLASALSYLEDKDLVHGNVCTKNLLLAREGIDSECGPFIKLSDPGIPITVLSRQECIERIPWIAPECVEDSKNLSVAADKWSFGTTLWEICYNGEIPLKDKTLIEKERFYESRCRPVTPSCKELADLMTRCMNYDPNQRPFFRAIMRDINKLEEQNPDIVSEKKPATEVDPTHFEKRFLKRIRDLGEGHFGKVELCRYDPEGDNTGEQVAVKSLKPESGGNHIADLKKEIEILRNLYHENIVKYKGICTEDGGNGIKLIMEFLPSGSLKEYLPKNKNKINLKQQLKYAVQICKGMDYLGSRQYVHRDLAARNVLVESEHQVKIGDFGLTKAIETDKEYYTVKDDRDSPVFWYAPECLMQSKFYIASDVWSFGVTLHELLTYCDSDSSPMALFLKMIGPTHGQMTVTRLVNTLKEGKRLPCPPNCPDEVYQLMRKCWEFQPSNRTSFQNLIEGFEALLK

Consider `Cc1ccc(C(=O)Nc2cccc(C(F)(F)F)c2)cc1-c1ccc2c(-c3cnn(C4CC4)c3)n[nH]c2c1`, for which the inhibition in test [1] worked out at 99.8%; in test [2] it was 99.2%; in test [3] it was 2.7%; in test [4], 3.8%; in [5] it was 5.9%; in test [6], 100%. Moreover, the inhibition in [7] was 100%; in test [8], 67.8%; in test [10], 96.8%; in test [11], 1.4%; in test [12], 0%; in test [13] it was -2.8%. The inhibition came to 13.1% in [14]; 80.6% in [16]; 10.4% in test [17]; 59.7% in [18]; 8.1% in [19]; 0% in [20]. In addition, in the test with NCI-H2286, the inhibition in vivo at 10 mg/kg was determined as 82.8%. For the same compound, 31.1 nM corresponded to half-maximal inhibition in test [9] (IC50). For the same compound, the inhibition result in test [15] was “Active”.

The values are drawn from ChEMBL document CHEMBL4411287, “Discovery and optimization of a series of 3-substituted indazole derivatives as multi-target kinase inhibitors for the treatment of lung squamous cell carcinoma” (Eur J Med Chem, 2019).
